Measured values of several laboratories.
Lines come from different studies, so protocols differ.
Target: Receptor tyrosine-protein kinase erbB-4 (ERBB4, Homo sapiens, UniProt Q15303)

SMILES	effect on	mode	method	concentration	quantity	value
COc1ncccc1-c1cnn2ccc(N3CCN(C(=O)OC(C)C)CC3)nc12	binding	–	competition with immobilised ligand	1 µM	remaining binding	100%
CC(C)(C)c1cc(C=C(C#N)C#N)cc(Br)c1O	enzyme activity	inhibitor	–	0.5 µM	remaining activity	94%
C#Cc1n[nH]c2c(-c3cn([C@@H](C)c4ccccc4)c(=O)[nH]c3=O)cc(F)cc12	enzyme activity	inhibitor	–	0.1 µM	inhibition	-16.5%
Cc1nn(C)cc1-c1nc2c(N3CCN(Cc4ccc(Cl)cc4)CC3)c(Cl)cnc2[nH]1	binding	–	competition with immobilised ligand	1 µM	remaining binding	100%
Cn1cc(-c2cc(F)cc(N3CCn4c(cc5c4CCCC5)C3=O)c2CO)cc(Nc2ccc(N3CCN(C4COC4)CC3)cn2)c1=O	enzyme activity	inhibitor	–	0.1 µM	inhibition	8%
N#CC1(c2ccccn2)CCN(Cc2cc(C(=O)O)c(=O)n3ccccc23)CC1	cell-free assay	–	competition with immobilised ligand	1 µM	remaining binding	72%
O=c1[nH]c2ccccc2n1C1CCN(Cc2ccc(-c3[nH]c4cc5ncnc5cc4nc3-c3ccccc3)cc2)CC1	cell-free assay	–	–	0.5 µM	remaining signal	105%
Cn1cncc1[C@@](O)(COc1ccc(C#N)cc1-c1ccc(OC(F)(F)F)cc1)c1ccc(C#N)cc1	cell-free assay	–	competition with immobilised ligand	1 µM	remaining binding	100%
Nc1ncc(-c2nc(N3CCOCC3)nc(N3CCOCC3)n2)c(C(F)F)n1	binding	–	competition with immobilised ligand	10 µM	remaining binding	60%
COc1cc(Nc2ncc(F)c(Nc3ccc4c(n3)NC(=O)C(C)(C)O4)n2)cc(OC)c1OC	binding	–	competition with immobilised ligand	10 µM	inhibition	89%
Cn1cc(-c2cccc(N3CCc4c(sc5c4CC(C)(C)C5)C3=O)c2CO)cc(Nc2ccncn2)c1=O	enzyme activity	inhibitor	–	1 µM	inhibition	0%
C#Cc1n[nH]c2c(-c3cn([C@@H](C)c4ccccn4)c(=O)[nH]c3=O)cc(F)cc12	enzyme activity	inhibitor	–	0.1 µM	inhibition	-15.6%
